Values after ≈ are worked out from the molar mass of the structure shown. Active and inactive are the calls of the source. The calls are words filed in the database; no cut-off is given here.
Assays:
Plasmodium falciparum [1] = test: Intrinsic antimalarial activity against chloroquine/artemisinin-resistant Plasmodium falciparum NHP4773 harboring CRT K76T mutant assessed as reduction in parasite viability at 500 nM; assay type: functional, organism-based
[2] = Resistance index, ratio of chloroquine IC50 for chloroquine-resistant Plasmodium falciparum K1 isolate MRA-159 CRT CVIET haplotype mutant to chloroquine IC50 for chloroquine-sensitive Plasmodium falciparum 3D7 isolate MRA-102 at 500 nM
Summary of the method: (§1)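 Chloroquine IC50 was measured with the chemoreversal agent fixed at 500 nM in K1 or 7G8 and in sensitive 3D7 (means, n = 3). The resistance ratio is the chloroquine IC50 in K1 or 7G8 divided by the chloroquine IC50 in 3D7.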

Plasmodium falciparum [3] = test: Potentiation of chloroquine-induced antimalarial activity against chloroquine-sensitive Plasmodium falciparum HB3 isolate MRA-155 assessed as reduction in chloroquine IC50 at 500 nM relative to chloroquine alone; assay type: functional
Plasmodium falciparum K1 [4] = test: Inhibition of CRT CVIET haplotype mutant in chloroquine-resistant Plasmodium falciparum K1 isolate MRA-159 assessed as reversal of chloroquine resistance by measuring reduction in chloroquine IC50 at 500 nM relative to chloroquine alone
Plasmodium falciparum [5] = test: Intrinsic antimalarial activity against chloroquine-resistant Plasmodium falciparum K1 isolate MRA-159 harboring CRT CVIET haplotype mutant assessed as reduction in parasite viability at 500 nM; assay type: functional, organism-based
Plasmodium falciparum [6] = test: Potentiation of chloroquine-induced antimalarial activity against chloroquine-sensitive Plasmodium falciparum 3D7 isolate MRA-102 assessed as reduction in chloroquine IC50 at 500 nM relative to chloroquine alone; assay type: functional
Plasmodium falciparum [7] = test: Intrinsic antimalarial activity against chloroquine-sensitive Plasmodium falciparum HB3 isolate MRA-155 assessed as reduction in parasite viability at 500 nM; assay type: functional, organism-based
[8] = system: T1, Chloroquine resistance transporter (Plasmodium falciparum), Q9N623 [K76T]; test: Inhibition of CRT K76T mutant in chloroquine-resistant Plasmodium falciparum Dd2 isolate MRA-156 assessed as reversal of chloroquine resistance by measuring reduction in chloroquine IC50 at 500 nM relative to chloroquine alone
T1 sequence (whole entry): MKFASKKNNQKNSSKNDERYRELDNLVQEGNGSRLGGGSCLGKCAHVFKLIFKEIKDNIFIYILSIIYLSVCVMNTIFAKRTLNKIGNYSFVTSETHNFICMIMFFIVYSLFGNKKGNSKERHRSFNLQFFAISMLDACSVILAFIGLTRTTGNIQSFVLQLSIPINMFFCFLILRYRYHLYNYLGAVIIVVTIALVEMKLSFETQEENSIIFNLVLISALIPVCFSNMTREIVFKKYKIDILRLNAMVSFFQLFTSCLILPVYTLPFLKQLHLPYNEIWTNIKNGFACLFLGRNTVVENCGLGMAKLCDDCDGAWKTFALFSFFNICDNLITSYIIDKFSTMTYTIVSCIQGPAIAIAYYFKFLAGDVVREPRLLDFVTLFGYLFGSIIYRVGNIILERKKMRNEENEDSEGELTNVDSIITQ

Plasmodium falciparum [9] = test: Intrinsic antimalarial activity against chloroquine-resistant Plasmodium falciparum NHP4559 harboring CRT K76T mutant assessed as reduction in parasite viability at 500 nM; assay type: functional, organism-based
Plasmodium falciparum [10] = test: Intrinsic antimalarial activity against chloroquine/artemisinin-resistant Plasmodium falciparum ARS233 harboring CRT K76T mutant assessed as reduction in parasite viability at 500 nM; assay type: functional, organism-based
[11] = Resistance index, ratio of chloroquine IC50 for intermediate chloroquine-resistant Plasmodium falciparum 7G8 isolate MRA-154 CRT SVMNT haplotype mutant to chloroquine IC50 for chloroquine-sensitive Plasmodium falciparum 3D7 isolate MRA-102 at 500 nM; summary of the method: as §1
Plasmodium falciparum K1 [12] = test: Inhibition of CRT CVIET haplotype mutant in Plasmodium falciparum K1 isolate MRA-159 infected in erythrocytes assessed as chloroquine-coumarin probe accumulation at 10 uM after 10 hrs by Hoechst 33342 staining based flow cytometry (reference value: 35.57 +/- 3.84%); assay type: cell-based; design: scale not given: the % may be the effect or the level left
Summary of the method: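 Infected erythrocyte cultures at 2.5% hematocrit and 7–12% parasitemia, synchronized to late-ring/early-trophozoite stage, were incubated with chloroquine-coumarin probe plus test agent for 10 h at 37 C. Cells were then washed, resuspended in PBS and read by flow cytometry (405 nm excitation, 450/50 filter). Hoechst-stained duplicate wells set parasitemia. Uptake = % infected erythrocytes fluorescent. Controls: PBS (negative), desipramine and parent compound (positive). ≥3 independent experiments; mean ± SEM.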

[13] = system: T1, Chloroquine resistance transporter (Plasmodium falciparum), Q9N623 [K76T]; test: Inhibition of CRT K76T mutant in chloroquine/artemisinin-resistant Plasmodium falciparum NHP4773 assessed as reversal of chloroquine resistance by measuring reduction in chloroquine IC50 at 500 nM relative to chloroquine alone
[14] = system: Plasmodium falciparum 7G8; test: Inhibition of CRT SVMNT haplotype mutant in intermediate chloroquine-resistant Plasmodium falciparum 7G8 isolate MRA-154 t assessed as reversal of chloroquine resistance by measuring reduction in chloroquine IC50 at 500 nM relative to chloroquine alone
[15] = system: T1, Chloroquine resistance transporter (Plasmodium falciparum), Q9N623 [K76T]; test: Inhibition of CRT K76T mutant in chloroquine-resistant Plasmodium falciparum NHP4559 assessed as reversal of chloroquine resistance by measuring reduction in chloroquine IC50 at 500 nM relative to chloroquine alone
Plasmodium falciparum [16] = test: Intrinsic antimalarial activity against chloroquine-resistant Plasmodium falciparum Dd2 isolate MRA-156 harboring CRT K76T mutant assessed as reduction in parasite viability at 500 nM; assay type: functional, organism-based
[17] = system: T1, Chloroquine resistance transporter (Plasmodium falciparum), Q9N623 [K76T]; test: Inhibition of CRT K76T mutant in chloroquine/artemisinin-resistant Plasmodium falciparum ARS233 assessed as reversal of chloroquine resistance by measuring reduction in chloroquine IC50 at 500 nM relative to chloroquine alone
Plasmodium falciparum [18] = test: Intrinsic antimalarial activity against intermediate chloroquine-resistant Plasmodium falciparum 7G8 isolate MRA-154 harboring CRT SVMNT haplotype mutant assessed as reduction in parasite viability at 500 nM; assay type: functional, organism-based
[19] = system: T1, Chloroquine resistance transporter (Plasmodium falciparum), Q9N623 [K76T]; test: Inhibition of CRT K76T mutant in chloroquine/artemisinin-resistant Plasmodium falciparum ARS272 assessed as reversal of chloroquine resistance by measuring reduction in chloroquine IC50 at 500 nM relative to chloroquine alone
Plasmodium falciparum [20] = test: Intrinsic antimalarial activity against chloroquine/artemisinin-resistant Plasmodium falciparum ARS272 harboring CRT K76T mutant assessed as reduction in parasite viability at 500 nM; assay type: functional, organism-based
Plasmodium falciparum [21] = test: Intrinsic antimalarial activity against chloroquine-sensitive Plasmodium falciparum 3D7 isolate MRA-102 assessed as reduction in parasite viability at 500 nM; assay type: functional, organism-based
[22] = Inhibition of CRT CVIET haplotype mutant in chloroquine-resistant Plasmodium falciparum K1 isolate MRA-159 assessed as reversal of chloroquine resistance by measuring reduction in chloroquine IC50 relative to chloroquine alone
Summary of the method: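 Chloroquine IC50 was determined in the presence of a fixed 500 nM chemoreversal agent, against chloroquine alone. The RMI is the ratio of chloroquine IC50 with agent to chloroquine IC50 alone. Mean of n = 3; two-tailed t test versus chloroquine without agent.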

[23] = Aqueous kinetic solubility of compound in pH 7.4 solution incubated for 24 hrs; assay type: physicochemical; settings: aqueous solution pH 7.4, pH 7.4; read-out: Kinetic_solubility

| Structure (SMILES) | Activity (Plasmodium falciparum [1]) | Ratio IC50 [2] | Ratio IC50 (Plasmodium falciparum [3]) | Ratio IC50 (Plasmodium falciparum K1 [4]) | Activity (Plasmodium falciparum [5]) | Ratio IC50 (Plasmodium falciparum [6]) | Activity (Plasmodium falciparum [7]) | Ratio IC50 [8] | Activity (Plasmodium falciparum [9]) | Activity (Plasmodium falciparum [10]) | Ratio IC50 [11] | Activity (Plasmodium falciparum K1 [12]) [%] | Ratio IC50 [13] | Ratio IC50 [14] | Ratio IC50 [15] | Activity (Plasmodium falciparum [16]) | Ratio IC50 [17] | Activity (Plasmodium falciparum [18]) | Activity (Plasmodium falciparum [20]) | Activity (Plasmodium falciparum [21]) | further results |
| --- | --- | --- | --- | --- | --- | --- | --- | --- | --- | --- | --- | --- | --- | --- | --- | --- | --- | --- | --- | --- | --- |
| N[C@@H]1C2CCN(CC2)[C@@H]1C(c1ccccc1)c1ccccc1 (relative stereo) | inactive | 17.4 | 0.99 | 0.93 | inactive | 1.1 | inactive | 0.94 | inactive | inactive | 5.2 | 52.5 | 1.04 | 0.93 | 0.98 | inactive | 0.97 | inactive | inactive | inactive | Ratio IC50 [19]: 0.99 |
| N#CC(CCN1CCCCC1)(c1ccccc1)c1ccccc1 | inactive | 12.2 | 0.98 | 0.71 | inactive | 1.2 | inactive | 0.76 | inactive | inactive | 5.1 | 67 | 0.74 | 1 | 0.66 | inactive | 0.7 | inactive | inactive | inactive | EC50 [22]: 295 nM; Ratio IC50 [19]: 0.7 |
| Clc1ccc2c(c1)C(N1CCNCC1)Cc1ccccc1S2 (stereo unspecified) | inactive | 12.4 | 0.93 | 0.69 | inactive | 1.14 | inactive | 0.83 | inactive | inactive | 4.8 | 79.6 | 0.73 | 0.88 | 0.73 | inactive | 0.71 | inactive | inactive | inactive | solubility kinetic at 24 h [23]: 38.1 µg/mL (≈ 115 µM); Ratio IC50 [19]: 0.76 |
| c1ccc2c(c1)CC(N1CCNCC1)c1ccccc1S2 (stereo unspecified) | inactive | 9.3 | 1 | 0.55 | inactive | 1.21 | inactive | 0.81 | inactive | inactive | 3.8 | 69.8 | 0.69 | 0.76 | 0.68 | inactive | 0.64 | inactive | inactive | inactive | EC50 [22]: 343 nM; solubility kinetic at 24 h [23]: 87.1 µg/mL (≈ 294 µM); Ratio IC50 [19]: 0.68 |
| NCC(c1ccccc1)c1ccccc1 | inactive | 8.4 | 1.1 | 0.45 | inactive | 1.11 | inactive | 0.59 | inactive | inactive | 3.8 | 56.4 | 0.54 | 0.69 | 0.52 | inactive | 0.53 | inactive | inactive | inactive | EC50 [22]: 200 nM; Ratio IC50 [19]: 0.37 |
| NCC(CCN1CCC(O)CC1)(c1ccccc1)c1ccccc1 | inactive | 13.4 | 0.99 | 0.74 | inactive | 1.13 | inactive | 0.91 | inactive | inactive | 5.3 | 64.8 | 0.94 | 0.98 | 0.95 | inactive | 0.9 | inactive | inactive | inactive | Ratio IC50 [19]: 0.93 |
| CC(C)(C)OC(=O)N1CCCC(NCc2ccccc2I)C1 (stereo unspecified) | inactive | – | – | – | inactive | – | inactive | – | inactive | inactive | – | 40.5 | – | – | – | inactive | – | inactive | inactive | inactive | – |
| Ic1ccccc1CN[C@@H]1C2CCN(CC2)[C@@H]1Cc1ccccc1 (relative stereo) | inactive | – | – | – | inactive | – | inactive | – | inactive | inactive | – | 25.8 | – | – | – | inactive | – | inactive | inactive | inactive | – |
| NCC(CCN1CCC(N)CC1)(c1ccccc1)c1ccccc1 | inactive | – | – | – | inactive | – | inactive | – | inactive | inactive | – | 58.9 | – | – | – | inactive | – | inactive | inactive | inactive | – |

— ChEMBL document CHEMBL4428038, “Overcoming chloroquine resistance in malaria: Design, synthesis and structure-activity relationships of novel chemoreversal agents” (Eur J Med Chem, 2016)
